# Screens deposited in PubChem by several laboratories.
# The list is not random: actives were taken first. Their share in the collection is about 1.9%.
# RAM inhibit: blocks the yeast RAM network | S. cerevisiae dse1pr::URA3 reporter, 5-FOA growth OD615, 2 d; analog-sensitive cbk1-as2 kinase mutant strain | inhibition, % at 50 µM | actives 1.8% (n = 190,000);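 active = inhibition above a set limit, 3 SD over mean compound inhibition, cut at about 8.4% in these data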;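 note: 0% = DMSO-only wells with no growth and 100% = 10 µM 1-NA-PP1 full growth; inhibition rescues growth on 5-FOA so higher OD means more RAM inhibition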
# pCIP destab: compounds decreasing mouse p/CIP protein stability; actives 0.01% (n = 290,000); F442A p/CIP-EGFP cells, EGFP fluorescence, 16 h; AID 1984; decrease of EGFP signal, % at 10 µM; Q05BA5;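 active = EGFP signal decrease of at least 30% at 10 µM or well 3 SD below plate mean, unless failing retest; inactive = the rest, including hits failing retest or dose response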
# p47phox inh: p47phox (human) inhibition; p47phox/p22phox peptide binding, fluorescence polarization, 2 h; actives 0.53% (n = 220,000); inhibition, % at 24.7 µM;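 active = inhibition above about 30%, limit read from the data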;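 note: 0% = p47phox with labelled peptide and 100% = labelled peptide alone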
# Target sequence (P14598 whole entry, looked up): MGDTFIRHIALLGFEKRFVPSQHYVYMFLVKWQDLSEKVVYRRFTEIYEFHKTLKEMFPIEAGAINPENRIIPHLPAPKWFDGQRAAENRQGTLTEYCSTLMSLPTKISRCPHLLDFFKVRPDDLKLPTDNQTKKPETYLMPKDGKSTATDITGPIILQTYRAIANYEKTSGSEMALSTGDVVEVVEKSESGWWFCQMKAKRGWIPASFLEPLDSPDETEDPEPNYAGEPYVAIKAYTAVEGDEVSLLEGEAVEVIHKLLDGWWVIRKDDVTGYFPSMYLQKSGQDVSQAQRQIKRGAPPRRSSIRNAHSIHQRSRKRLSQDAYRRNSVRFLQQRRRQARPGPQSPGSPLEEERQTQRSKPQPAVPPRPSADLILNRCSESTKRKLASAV
# Dynein transport: dynein cargo transport inhibition | 3617.4 mouse cells, GR-EGFP nuclear translocation imaging; test concentration mostly 20 µM; stimulated with dexamethasone, 1 µM; hits give low values | actives 0.47% (n = 220,000) | z-score, hits read low;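 active = plate z-score of nuclear minus cytoplasmic receptor signal below a set negative limit, without overly bright fluorescence or cell loss, cut at about -3.5 in these data, passing the limit was not always enough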;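 note: z-score of nuclear minus cytoplasmic ring GR-EGFP intensity difference per well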
#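 Buffer or medium: Induction medium lacking tetracycline, stripped serum | Also added: Dexamethasone agonist, 1.0 µM final, for 30 min | Timing: 48 h induction, 1 h compound, 30 min dex at 37 °C | Detection: Formaldehyde fixation, Hoechst nuclear stain, 10x automated fluorescence imaging | Measure: Nuclear versus cytoplasmic GR-EGFP signal, averaged per well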
# Dynein inh conf: dynein cargo transport inhibition, confirmation; shares compounds with Dynein transport; 3617.4 GR-EGFP nuclear translocation imaging, dexamethasone-induced; calls only at 20 µM; actives 69% (n = 1,000); AID 463116;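 active = inhibition of receptor movement into the nucleus at or above a set limit in both runs, with normal cell brightness and cell count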;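 note: dexamethasone at 1 µM final in well for 30 min; nuclear minus cytoplasmic GR-EGFP mean intensity difference in channel 2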
# Numbers without * were called inactive; i = inactive; ? = inconclusive; / = not tested or not shown; + = active, no number.
SMILES,RAM inhibit,pCIP destab,p47phox inh,Dynein transport,Dynein inh conf
CC(C)(C)c1ccc(C(=O)N2CCC(=O)N(C(COCc3ccccc3)Cc3ccccc3)CC2)cc1 (stereo not drawn),7.5,-6.3,-2.3,1.7,/
CC1(C)Cc2c(C#N)c(NC3CCCCC3)nc(-c3ccco3)c2CO1,2.0,8.2,-42.6,-4.28*,i
Cc1cc(C)cc(N2C(=O)CC(Sc3ncn[nH]3)C2=O)c1 (stereo not drawn),-0.7,-0.3,6.4,-0.699,/
CCOc1ccc2c(c1)c(=O)c(S(=O)(=O)c1ccc(CC)cc1)cn2C,/,-7.7,/,/,/
Cc1nnsc1S(=O)c1ccc(Cl)cc1 (stereo not drawn),/,6.0,/,/,/
O=C(O)CCSc1ccccn1,0.4,-6.6,5.5,-0.424,/
O=C(O)C1C2CC3C(OC(=O)C31)C2Cl (stereo not drawn),-0.1,-4.7,-0.1,0.352,/
Cc1ccc(S(=O)(=O)/N=c2\ccc(Cl)cn2C(F)F)cc1,2.4,-0.9,-15.4,-3.77*,i
CN1C(=S)N(c2cccnc2)C(=O)/C1=C\c1ccc(C(C)(C)C)cc1,7.1,-1.6,-14.8,-3.74*,?
CCOC(=S)SCC(=O)Nc1nc(C)c(C)s1,/,-1.6,-6.2,-3.9*,+
CC1=NOC(=O)/C1=C\c1ccc(-c2ccccc2Br)o1,2.7,-4.6,-10.7,-3.67*,+
CC(C)CCNC(=O)C1CCN(S(=O)(=O)c2ccc3c(c2)CC(C)N3C(=O)C2CC2)CC1 (stereo not drawn),/,-7.9,/,/,/
